The source of these data is ChEMBL document CHEMBL2384996 (J Med Chem, 2013).

The source made the active and inactive calls. No cut-off for these calls is given here. A value given as a limit tells only on which side of the number the result lay.

Series [1] in a line: Antagonist activity at Gloeobacter violaceus ligand-gated ion channel expressed in Xenopus oocytes assessed as inhibition of MES buffer pH 5.5 -induced currents after 30 secs by voltage clamp technique. It is filed as cell-based. To be noted: Oocyte. Put shortly:
(§1)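 GLIC expressed in Xenopus oocytes, two-electrode voltage clamp. Current elicited by pH 5.5 MES buffer (100 mM NaCl, 3 mM KCl, 1 mM CaCl2, 1 mM MgCl2, 10 mM MES) for 30 sec to steady state. Compound then co-applied for 30 sec in the same pH 5.5 buffer, followed by washout with buffer alone. Oocytes held in Barth's medium after injection.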

The subject of series [2] is Oocyte. Nature of the series: Inhibition of Gloeobacter violaceus ligand-gated ion channel expressed in Xenopus laevis oocytes assessed as inhibition of MES buffer pH 5.5 -induced currents at 300 uM after 30 secs by voltage clamp technique. It is filed as cell-based. The gist of the method: as §1
Series [3] deals with Oocyte. The series can be described thus: Inhibition of Gloeobacter violaceus ligand-gated ion channel expressed in Xenopus laevis oocytes assessed as inhibition of MES buffer pH 5.5 -induced currents at 100 uM after 30 secs by voltage clamp technique. It is filed as cell-based. Put shortly: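 GLIC-expressing oocytes kept in Barth's medium (88 mM NaCl, 1 mM KCl, 2.4 mM NaHCO3, 15 mM HEPES, 0.3 mM NaNO3, 0.7 mM CaCl2). Each cell was first given pH 5.5 buffer (100 mM NaCl, 3 mM KCl, 1 mM CaCl2, 1 mM MgCl2, 10 mM MES) for 30 sec. Compound was then co-applied in the same buffer for 30 sec, followed by washout. Mean ± sd, n ≥ 3 cells.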

Series [4] relates to Oocyte. The series can be described thus: Inhibition of Gloeobacter violaceus ligand-gated ion channel expressed in Xenopus laevis oocytes assessed as inhibition of MES buffer pH 5.5 -induced currents at 1 mM after 30 secs by voltage clamp technique. It is filed as cell-based. The gist of the method: as §1
Series [5] can be described thus: Dissociation constant, pKa of the compound. It is filed as physicochemical.
For series [6], the system named is Oocyte. Nature of the series: Inhibition of Gloeobacter violaceus ligand-gated ion channel expressed in Xenopus laevis oocytes assessed as inhibition of buffer at pH 4 -induced currents at 100 uM after 30 secs by voltage clamp technique. It is filed as cell-based.
In series [7] the test system is Oocyte. The series can be described thus: Selectivity ratio of IC50 for Gloeobacter violaceus ligand-gated ion channel R77A mutant to IC50 for wild-type Gloeobacter violaceus ligand-gated ion channel expressed in Xenopus oocytes. It is filed as cell-based.
Series [8] is described as follows: Inhibition of Gloeobacter violaceus ligand-gated ion channel R105A mutant. Put shortly:
(§2)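 Alanine point mutants of GLIC expressed in Xenopus oocytes, voltage clamp. Compound co-applied with pH 5.5 buffer (100 mM NaCl, 3 mM KCl, 1 mM CaCl2, 1 mM MgCl2, 10 mM MES). Concentration-inhibition curves used for IC50; single-point inhibition taken at 100 μM, or at up to 1 mM. Mean ± sd, n ≥ 3 cells.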

Series [9] deals with Gloeobacter violaceus. The series can be described thus: Inhibition of Gloeobacter violaceus ligand-gated ion channel E177A mutant at 100 uM. The gist of the method: as §2
In series [10] the test system is Oocyte. The series can be described thus: Selectivity ratio of IC50 for Gloeobacter violaceus ligand-gated ion channel R105A mutant to IC50 for wild-type Gloeobacter violaceus ligand-gated ion channel expressed in Xenopus oocytes. It is filed as cell-based.
The subject of series [11] is Oocyte. The series can be described thus: Selectivity ratio of IC50 for Gloeobacter violaceus ligand-gated ion channel E177A mutant to IC50 for wild-type Gloeobacter violaceus ligand-gated ion channel expressed in Xenopus oocytes. It is filed as cell-based.
Series [12] can be described thus: Inhibition of Gloeobacter violaceus ligand-gated ion channel R77A mutant. Put shortly: as §2
Series [13] deals with Gloeobacter violaceus. The series can be described thus: Inhibition of Gloeobacter violaceus ligand-gated ion channel E181A mutant at 100 uM. The gist of the method:
as §2

The test system of series [14] is Gloeobacter violaceus. Nature of the series: Inhibition of Gloeobacter violaceus ligand-gated ion channel R105A mutant at 100 uM. Put shortly: as §2
The nature of series [15]: Inhibition of Gloeobacter violaceus ligand-gated ion channel E177A mutant. The gist of the method:
as §2

In series [16] the test system is Gloeobacter violaceus. The series can be described thus: Inhibition of Gloeobacter violaceus ligand-gated ion channel R77A mutant at 100 uM. Put shortly: as §2
The nature of series [17]: Inhibition of Gloeobacter violaceus ligand-gated ion channel E181A mutant. Put shortly: as §2
In series [18] the test system is Gloeobacter violaceus. Nature of the series: Inhibition of Gloeobacter violaceus ligand-gated ion channel R133A mutant at 1 mM. Put shortly: as §2
In series [19] the test system is Oocyte. The series can be described thus: Inhibition of Gloeobacter violaceus ligand-gated ion channel expressed in Xenopus laevis oocytes assessed as inhibition of MES buffer-induced currents at 1 mM at pH 5.5 measured after wash-out by voltage clamp technique. The series is classed as cell-based.

What is called IC50 is the point on the concentration scale where inhibition reaches its midpoint. As a reminder, the inhibition is the share of the control response that was lost under treatment. As for `NC(=O)/C=C/c1ccc(O)c(O)c1`, in series [1], the half-inhibitory concentration (IC50) worked out at 347 µM. The inhibition with Oocyte [2] was determined as 51.6%.
For `O=C(O)/C=C/c1ccc2c(c1)OCO2`, in series [1], the IC50 was determined as 28.8 µM. Moreover, the inhibition in the series with Oocyte [3] worked out at 79.7%.
As for `OC/C=C/c1ccc(O)c(O)c1`, the IC50 in series [1] came out at 73.9 µM. The inhibition in the series on Oocyte [4] stood at 95.2%.
For orientation: pKa means the negative logarithm of the acid dissociation constant. Read a high pKa as a weaker acid or stronger base. In the case of `O=C(O)COc1ccccc1`, the IC50 in series [1] was 53.3 µM. For the same compound, in the series with Oocyte [4], the inhibition is 98.5%. This compound came in with a pKa in series [5] of 3.2.
For `COc1ccc2cc(C(=O)O)c(=O)oc2c1`, the IC50 in [1] amounted to 168 µM. In the series on Oocyte [4], the inhibition was 96%.
As to `O=C(O)C(=Cc1ccccc1)C(=O)O`, the IC50 in series [1] worked out at 7940 µM. For the same compound, the inhibition in the series with Oocyte [4] was 25%. The pKa in series [5] was 3.5.
Take `O=C(O)/C=C/c1cccc(C(F)(F)F)c1`: the IC50 in series [1] stood at 25.3 µM. Besides, the inhibition in the series on Oocyte [4] was 94.6%. The compound further yielded a pKa in [5] of 4.6.
With `O=C(O)C(=C/C=C/c1ccccc1)C(=O)O`, the IC50 in series [1] was 83.5 µM. Also, in the series with Oocyte [4], the inhibition was 92.2%. The compound also showed a pKa in [5] of 3.45.
Regarding `CCNC(=O)/C=C/c1ccc(O)c(O)c1`, in [1], the IC50 was found to be 295 µM. Further, the inhibition with Oocyte [4] turned out to be 81.6%. Further, in the series with Oocyte [6] (300 uM, in the assay text read “at 300 uM” for “at 100 uM”), the inhibition entry was “inactive”.
For `COc1ccc(/C=C/C(=O)O)cc1OC`, the IC50 in series [1] was determined as 206 µM. In the series on Oocyte [4], the inhibition came to 75.6%. For the same compound, the pKa in series [5] was found to be 4.55.
The corresponding values for `O=C(O)/C=C/c1cccc(Cl)c1` [3-CHLORO-CINNAMIC ACID] are 13.7 µM, 95% and 4.8.
Take `O=C(O)c1ccc2ccccc2c1` [BETA-NAPHTOIC ACID]: the concentration for half-maximal inhibition (IC50) in series [1] was 61.4 µM. In addition, the inhibition with Oocyte [4] was determined as 96.4%. The same compound yielded a pKa in [5] of 4.45.
For the compound `O=C(O)/C=C/c1ccc(O)c(O)c1` [CAFFEIC ACID], the Ratio IC50 in the series with Oocyte [7], in the series on Oocyte [10] and in the series with Oocyte [11] was > 10 throughout. Further, the IC50 in series [1] is 16.7 µM; in series [8], 420 µM; in series [12], 945 µM; in series [15], 506 µM; in [17], 24.1 µM. Besides, the inhibition is 15% with Gloeobacter violaceus [9]; 80% with Gloeobacter violaceus [13]; 93.8% with Oocyte [4]; 15% in the series on Gloeobacter violaceus [14]; 15% in the series on Gloeobacter violaceus [16]. For the same compound, the inhibition result with Gloeobacter violaceus [18], in the series on Oocyte [19] and in the series with Oocyte [6] (100 uM) was “inactive” throughout. Further, in series [5], the pKa was 4.35.
Turning to `O=C(O)/C=C/c1ccccc1` [CINNAMIC ACID], the half-maximal inhibitory concentration (IC50) in series [1] was 34.6 µM. Also, in the series on Oocyte [4], the inhibition worked out at 97.5%.
With `O=C(O)/C=C/c1ccc(O)cc1` [COUMARIC ACID], the IC50 in [1] was 9.59 µM. Besides, in the series on Oocyte [2], the inhibition was 91.4%.
Regarding `O=C(O)c1cc2ccccc2oc1=O` [COUMARIN-3-CARBOXYLIC ACID], the IC50 in [1] was 282 µM. In addition, the inhibition with Oocyte [4] is 84%. The pKa in [5] came to 3.6.
Take `O=C(O)CCc1ccc(O)c(O)c1` [DIHYDROCAFFEIC ACID]: the IC50 in series [1] came to 86.8 µM. The inhibition in the series on Oocyte [4] is 90.5%. In series [5], this compound had a pKa of 4.3.
`CCOC(=O)/C=C/c1ccc(O)c(O)c1` [ETHYL CAFFEATE]: the IC50 in series [1] amounted to 246 µM. The inhibition in the series with Oocyte [4] worked out at 91.8%.
In the case of `COc1ccc(/C=C/C(=O)O)cc1O` [ISOFERULIC ACID], the IC50 in series [1] amounted to 13.5 µM. Moreover, the inhibition with Oocyte [4] came out at 98.5%.
With `COC(=O)/C=C/c1ccc(O)c(O)c1` [METHYLCAFFEATE], the IC50 in [1] was 388 µM. In addition, the inhibition with Oocyte [4] was determined as 78%.
